# Wee1 degr inh: Wee1 degradation inhibitors, primary screen, cell-based, HeLa, Wee1K328M-luciferase, luminescence | Wee1-like protein kinase (Homo sapiens), P30291 | reporter increase, % at 5 µM | HeLa Luc-Wee1K328M stability; 100% = proteasome inhibitor MG132 effect | 1.2% of 220,000 active;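 active = activation above the mean of all tested compounds plus 3 SD, set per screening run, cut at about 8.8% in these data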;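 also: cells exposed to compound for 20 h before luminescence read; 0% = DMSO alone and 100% = MG132 at 30 µM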
# Target sequence (P30291 whole entry K328M): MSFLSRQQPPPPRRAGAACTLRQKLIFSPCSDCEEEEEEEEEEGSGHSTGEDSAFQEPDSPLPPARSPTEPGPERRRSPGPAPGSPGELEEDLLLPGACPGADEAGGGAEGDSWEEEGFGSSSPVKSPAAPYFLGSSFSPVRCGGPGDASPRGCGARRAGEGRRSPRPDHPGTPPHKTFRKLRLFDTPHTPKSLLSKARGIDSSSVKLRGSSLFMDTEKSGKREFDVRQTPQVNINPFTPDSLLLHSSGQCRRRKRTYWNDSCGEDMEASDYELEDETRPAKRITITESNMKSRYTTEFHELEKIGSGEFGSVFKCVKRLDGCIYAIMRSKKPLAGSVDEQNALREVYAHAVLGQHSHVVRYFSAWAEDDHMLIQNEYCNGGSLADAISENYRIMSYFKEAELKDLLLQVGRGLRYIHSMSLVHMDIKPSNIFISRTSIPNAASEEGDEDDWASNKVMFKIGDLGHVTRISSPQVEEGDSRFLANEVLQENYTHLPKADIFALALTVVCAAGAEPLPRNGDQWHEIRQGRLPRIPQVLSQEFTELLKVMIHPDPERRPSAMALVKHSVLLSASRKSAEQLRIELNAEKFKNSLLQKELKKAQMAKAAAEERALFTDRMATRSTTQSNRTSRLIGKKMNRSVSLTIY
# Insulin prom up: insulin promoter activators in MIN6 cells, imaging, high-content screening, mouse beta cells; AID 1625, 2009; z-score at 5 µM; MIN6 insulin promoter-GFP reporter; hits give high values; 0.3% of 190,000 active;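 active = z-score above 3 at 5 µM with at least 500 cells counted in the well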
# MT stabilizer: microtubule stabilizers in HeLa cells, primary screen, imaging, high-content imaging. HeLa tubulin immunostaining HCS, 24 h; share of cells brighter than vehicle mean+2SD. % tubulin-high responders, % at 10 µM. 0.83% of 200,000 active. AID 2205, 2009;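 active = plate Z-score above 3 for both tubulin-high and condensed-nucleus cell shares, with cell loss under 80%, at 10 µM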;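 also: anti alpha tubulin signal scored within the nucleus-defined area of each cell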
# b-catenin transl: modulators of beta-catenin nuclear translocation, primary screen, imaging, HeLa cells, immunofluorescence, high-content; nuclear translocation activity, % at 5 µM; 0.3% of 190,000 active;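 active = nuclear translocation activity above 50% at 5 µM, with a well cell count of 50 or more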;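 also: per-cell ratio of nuclear to cytoplasmic median beta-catenin stain intensity; plate controls were DMSO negative control for no effect and GSK-3 inhibitor IX positive control for full effect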
#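 Test system: HeLa cells, endogenous beta-catenin; Compound: single 5 µM dose plus 0.02–20 µM confirmation series; Times: compound exposure 24 h at 37°C; Signal: fluorescence imaging of beta-catenin antibody stain plus DAPI; Read-out: % activation, nuclear-to-cytoplasmic median beta-catenin signal ratio per cell.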
# Autophagy mod: autophagy modulators in MEF cells, primary screen, imaging, high-content, MEF GFP-LC3. MEF GFP-LC3 puncta imaging; test concentration mostly 10 µM. calls only at 10 µM (by protocol). 0.98% of 190,000 active. AID 463193, 2010;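 active = percentage of spot-positive cells more than 3 SD above its plate mean, without a fluorescence outlier flag or 80% toxicity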;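 also: spot-positive cell cutoff set from DMSO-treated cells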
# * marks the source's active call; other numbers are inactive results; i = inactive; u = inconclusive; x = no result given; + = active, no number. The list is not random: actives were taken first. Their share in the collection is about 2.9%.
SMILES,Wee1 degr inh,Insulin prom up,MT stabilizer,b-catenin transl,Autophagy mod
Cc1ccc(-n2nnc3c(=O)n(CC(=O)NCc4ccccc4)cnc32)cc1,14.7*,-0.13,3.7,-0.3,i
Cc1ccc(NC(=O)C(=O)NCCOc2ccccc2Cl)cc1,5.5,-0.45,4.4,-1.7,i
COc1ccc(OC)c(N(CC(=O)N2CCN(c3cc(Cl)ccc3C)CC2)S(C)(=O)=O)c1,0.3,-0.43,3.3,x,+
Cc1ccc(NC2=NC3(CCCCC3)N=C(N)N2)c(C)c1,1.1,-0.12,3.9,x,i
O=C(Nc1ccccc1N1CCN(C(=O)c2ccccc2)CC1)c1cccc(Cl)c1,9.2*,-0.5,x,-0.3,x
CC(=O)OC(C(=O)Nc1ccccc1C)C(OC(C)=O)C(OC(C)=O)C(OC(C)=O)C(=O)Nc1ccccc1C (stereo not given),3.6,x,2.2,x,i
O=C(NNC(=O)C1CCCN(S(=O)(=O)c2cccc(F)c2)C1)C1CC1 (stereo not given),3.9,-0.19,1.3,0.8,i
O=C(O)c1cccc2c1C(=O)c1ccccc1C2=O,-0.4,1.08,3.6,-6.1,+
COc1ccc(N(CC(=O)Nc2cccc(C(F)(F)F)c2)S(C)(=O)=O)cc1,0.6,-0.63,3.2,-2.6,i
N#Cc1nnn(-c2ccc(Cl)cc2)c1N,4.1,0.22,2.5,-2.7,i
O=C(O)CCC(=O)N1CCCC1,9.9*,-1.25,3.2,-1.0,i
COc1ccc(-c2nc3ccc(N4CCCC4)cc3c(=O)[nH]2)cc1OC,-0.8,-0.76,15.1*,-1.0,i
Cc1ccc(-n2c(SCC(=O)N/N=C/c3c(C)nn(-c4ccccc4)c3C)nc3ccccc3c2=O)cc1,-0.3,0.11,5.8,0.0,+
CCCCn1c(NC(=O)c2ccccc2)c(C#N)c2nc3ccccc3nc21,1.9,2.86,3.2,2.6,i
CC(C)(C)n1ncc2c(=O)n(CC(=O)NCc3ccc(F)cc3)cnc21,2.7,-1.33,47.0*,-0.4,i
O=C1N/C(=C/c2ccc(N3CCCC3)cc2)C(=O)N1c1ccccc1,-0.9,0.57,5.7,-3.1,+
CC1=C(C#N)c2nc(N)c(C#N)c(C)c2/C1=C\c1ccc(OCC(=O)O)c(Cl)c1,1.9,0.77,x,1.8,x
Cc1ccc(C(=O)N/N=C\c2ccccn2)cn1,10.7*,0.04,x,4.5,x
CSc1ccc(Cl)c(C(=O)OCC(=O)NCC(C)C)c1,0.3,0.84,1.2,-1.8,i
COc1cccc(NC(=O)Cn2c(-c3cncs3)nc3ccccc32)c1,-2.1,5.27*,3.6,-1.5,i
O=C1OCC2=C1C(c1ccc(F)cc1)Sc1ccccc1N2 (stereo not given),0.5,-0.08,4.6,-4.9,i
COc1nnc(OC)c2ccccc12,0.7,0.63,5.1,3.0,i
Cc1ccc(S(=O)(=O)N=Nc2c(O)[nH]c3ccccc23)cc1,0.5,-0.82,2.7,-0.7,i
COc1ccc(-n2c(N3CCN(C)CC3)nc3sc4c(c3c2=O)CCCCC4)cc1,1.7,x,4.1,-0.3,+
CSc1nsc(/C=C/Nc2ccc(C)cc2)c1C#N,0.9,3.5*,1.1,1.4,i
SMILES,Wee1 degr inh,Insulin prom up,MT stabilizer,b-catenin transl,Autophagy mod
CCC(Sc1nc2cc3c(cc2c(=O)n1Cc1ccco1)OCO3)C(=O)NCCOC (stereo not given),-2.3,0.29,3.6,-2.9,i
CCN1/C(=C2\C(=O)N(C)C(=S)N2C)C=Cc2cc(C)ccc21,-2.3,-0.33,7.0,-1.8,i
Cc1ccc([N+](=O)[O-])cc1S(=O)(=O)n1ccnc1C,-0.8,0.83,1.6,-0.3,i
Cc1ccc(NC(=O)Cn2nnc3ccccc32)cc1,10.4*,-0.09,2.5,0.7,i
Cc1noc(C)c1CSc1nc2sc(C)c(C)c2c(=O)n1C1CCCC1,2.5,-2.06,5.6,-3.3,i
Cc1cc(CN(C)Cc2c(C(=O)N3CCCCCCC3)nc3ccc(Cl)cn23)n[nH]1,9.3*,-0.65,1.7,-1.3,i
O=C(O)Cn1cccc1C(=O)c1ccccc1,9.2*,x,2.1,-3.8,i
Cc1nn(-c2ccccc2)c(C)c1/C=N/NC(=O)CSc1nc2ccccc2c(=O)n1-c1ccc(Br)cc1,-2.0,-0.49,11.8,-0.3,i
O=C(NCCCn1ccnc1)c1ccc(N2CCCCC2)c([N+](=O)[O-])c1,-1.9,-0.17,3.5,0.7,i
Cc1ccc(/C(O)=C2\C(=O)C(=O)N(CC(C)O)C2c2ccccn2)cc1 (stereo not given),-0.8,0.65,3.8,-3.9,i
CCOC(=O)c1cc(-c2ccc(F)cc2)n(CC(=O)NC(C)CC)c1C (stereo not given),1.5,-1.38,2.9,-0.7,i
CC(C)c1ccc(/C=C/C(=O)Nc2nncs2)cc1,9.5*,u,1.8,-1.2,i
COc1ccc(C2(O)CCN(Cc3nnnn3Cc3ccc(C)cc3)CC2)cc1,-1.7,-0.19,3.9,-5.7,+
O=C(NCCc1nc(-c2ccccc2)cs1)c1ccc(Br)cc1,-3.2,-0.58,1.7,5.1,i
COc1cc(C(=O)N/N=C(\C)c2ccc3c(c2)OCO3)cc(OC)c1OC,-1.5,0.53,20.3*,12.2,+
C=CCn1c(SCc2c(Cl)cccc2Cl)nnc1-c1cccnc1,-0.2,-0.61,1.4,-2.1,i
CCC1CCCCN1CC(=O)Nc1cc(C)nn1-c1nc(C)cc(C)n1 (stereo not given),-0.4,x,52.8*,1.2,i
CC1(C)COC(/C=C/c2cccc([N+](=O)[O-])c2)=N1,8.6,x,23.6*,7.6,i
Cc1ccc2nc(Cl)c3nnnn3c2c1,-3.8,1.02,8.2,-1.3,i
O=C(COc1ccccc1)N1CCN=C1c1ccccc1,0.7,3.07*,3.0,x,i
O=C1C2CCCN2C(=O)N1CCCCN1CCN(c2cccc(Cl)c2)CC1 (stereo not given),-1.8,-0.04,4.1,x,i
CCOC(=O)c1sc2cccc(Cl)c2c1N,2.5,x,2.8,-1.3,i
COc1cccc(/C=N/Nc2ncnc(Cl)c2N)c1O,1.1,u,2.9,-0.8,i
Cc1ccc2nc(N3CCN(c4cccc(C)c4C)CC3)c3nnnn3c2c1,10.4*,0.15,1.8,5.8,i
CCN(CC)CCCOC(=O)c1ccc(OC)cc1O,-0.6,0.24,3.4,0.4,i
Cc1cc2cc(CNC(=O)NC3CCCCC3)ccc2[nH]1,2.0,-0.31,2.8,x,i
COc1cc(-c2ccc(NC(=O)CN3CCCCC3)c(OC)c2)ccc1NC(=O)CN1CCCCC1,8.9*,x,5.2,x,i
CCCCNC(=O)CCn1c(=O)c2ccccc2n(CC(=O)NCCc2ccc(OC)c(OC)c2)c1=O,8.6,-0.49,6.0,-2.3,i

# Screening results from PubChem BioAssay.
